13 compounds from ChEMBL document CHEMBL2311442, “Identification of novel antimycobacterial chemical agents through the in silico multi-conformational structure-based drug screening of a large-scale chemical library” (Eur J Med Chem, 2013) can be followed below.

By IC50 is commonly meant the concentration that gives 50% inhibition. Higher therefore signals a need for much substance. The term Ki denotes a measure of affinity in units of concentration, obtained from inhibition or displacement. Low readings indicate tighter binding, high ones weaker binding.

In series [1] the test system is Mycobacterium vanbaalenii. The experiment in a line: Growth inhibition of Mycobacterium vanbaalenii at 50 uM up to 24 hrs. The note with it: Mycolicibacterium vanbaalenii. It is filed as functional. The essentials:
(§1)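 Mycobacteria grown overnight or 2 days at 37 C, 300 rpm in 3.7% brain heart infusion broth; M. smegmatis diluted 8x before seeding. Diluted culture incubated with compound (M. vanbaalenii 50 uM, M. smegmatis 100 uM). Controls: 0.3% DMSO (negative), isoniazid (positive). A595 read at 4, 8, 18, 24 h. Mean ± SEM of four experiments; Dunnett's test.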

Series [2] in a line: Cytotoxicity against human SH-SY5Y at 50 uM after 2 days by CCK8 assay. The note with it: 48 h. It is filed as cell-based. The essentials: (§2)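 MDCK (5.0 x 10^3/well) and SH-SY5Y (1.5 x 10^4/well) in DMEM with 10% FBS, penicillin/streptomycin, 2 mM glutamine. Starved in 0.25% FBS (MDCK overnight, SH-SY5Y 2 days), then given compound at 50 uM in 0.25% FBS medium. Exposure: MDCK 1 day, SH-SY5Y 2 days. CCK-8 added, 3 h, WST-8 formazan A450. Isoniazid 50 uM control; mean ± SEM, n=4; Dunnett's test.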
On the technique in general: Tetrazolium assays rely on reduction of a dye to a coloured formazan, in cell work by metabolically active cells.

In series [3] the test system is MDCK. The experiment in a line: Cytotoxicity against MDCK at 50 uM after 1 day by CCK8 assay. It is filed as cell-based, Canis lupus familiaris. The note with it: dog, 24 h. The procedure, abridged:
as §2

The subject of series [4] is Escherichia coli. Briefly: Toxicity against Escherichia coli BL21 at 50 uM after 24 hrs.
For series [5], the system named is Escherichia coli. Briefly: Toxicity against Escherichia coli JM 109 at 50 uM after 24 hrs. It is filed as organism-based. The note with it: in vivo.
Series [6] deals with Mycobacterium vanbaalenii. The experiment in a line: Antimycobacterial activity against Mycobacterium vanbaalenii incubated up to 24 hrs. It is filed as functional, Mycolicibacterium vanbaalenii. The essentials: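 M. vanbaalenii grown overnight or 2 days at 37 C, 300 rpm in 3.7% brain heart infusion broth, diluted, then incubated in medium with compound across a dose range. Growth read as A595 at 4, 8, 18 and 24 h; growth rate (%) taken from 24 h culture. IC50 from dose-response; mean ± SD, four independent experiments.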

The test system of series [7] is Mycobacterium vanbaalenii. The experiment in a line: Growth inhibition of Mycobacterium vanbaalenii at 50 uM after 18 hrs. The settings on record: Mycolicibacterium vanbaalenii. It is filed as functional. The essentials:
as §1

Series [8] has as its system Mycolicibacterium smegmatis. Briefly: Growth inhibition of Mycobacterium smegmatis at 100 uM after 24 hrs. It is filed as functional, organism-based. The essentials: as §1
In series [9] the target is T1, Thymidylate kinase (Mycobacterium tuberculosis, UniProt P9WKE1).
T1 sequence (P9WKE1 whole entry): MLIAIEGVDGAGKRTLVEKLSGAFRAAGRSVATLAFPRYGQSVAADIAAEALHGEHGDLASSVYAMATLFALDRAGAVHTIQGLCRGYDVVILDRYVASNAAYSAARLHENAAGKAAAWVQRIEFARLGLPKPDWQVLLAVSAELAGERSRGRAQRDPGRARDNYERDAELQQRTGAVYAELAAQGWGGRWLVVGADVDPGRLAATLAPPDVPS
The experiment in a line: Inhibition of Mycobacterium tuberculosis thymidine monophosphate kinase.

Series [10] addresses T2, Enoyl-[acyl-carrier-protein] reductase [NADH] (Mycobacterium tuberculosis, UniProt P9WGR1).
T2 sequence (P9WGR1 whole entry): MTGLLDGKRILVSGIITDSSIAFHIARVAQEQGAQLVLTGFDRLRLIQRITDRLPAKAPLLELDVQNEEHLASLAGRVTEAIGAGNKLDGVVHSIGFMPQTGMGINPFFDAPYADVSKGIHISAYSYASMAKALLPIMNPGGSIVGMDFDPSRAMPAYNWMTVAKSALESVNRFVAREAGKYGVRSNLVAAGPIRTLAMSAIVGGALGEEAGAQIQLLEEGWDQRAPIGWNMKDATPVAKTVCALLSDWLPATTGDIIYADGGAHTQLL
Briefly: Inhibition of Mycobacterium tuberculosis InhA.

The structures appear in SMILES notation. Activity calls are given as the source filed them. The calls are words filed in the database; no cut-off is given here.

`COC(=O)COc1ccc(NC(=O)c2ccc(C(C)(C)C)cc2)cc1`: the “growth inhibition (GI)” value in [1] is “inactive”.

With `Cc1ccc(Nc2nc(Nc3ccc(C)cc3)nc(Sc3nnc(C)s3)n2)cc1`, the Activity result is recorded as “Toxic” in series [2], “Toxic” in series [3], “Non-toxic” in series [4] and “Non-toxic” in [5]. For the same compound, the 50% inhibitory concentration (IC50) in series [6] amounted to 22 µM. In addition, the “growth inhibition (GI)” value in series [7], in [8] and in series [1] was “Active” throughout.

Take `CCCCc1cc(=O)oc2cc(OCC(=O)OCC)c(Cl)cc12`: the “growth inhibition (GI)” value in series [1] is “inactive”.

Regarding `Cc1cn([C@H]2C[C@H](CN=[N+]=[N-])[C@@H](COP(=O)(O)O)O2)c(=O)[nH]c1=O`, the affinity in [9] corresponds to a Ki of 10 µM.

On to `CCCc1cc(=O)oc2cc(OCC(=O)OCc3ccccc3)c(Cl)cc12`, for which the “growth inhibition (GI)” value in series [1] was “inactive”.

Take `O=C(Oc1cccc2cccnc12)c1ccc(S(=O)(=O)c2ccc(Cl)cc2)cc1`: the Activity result in series [2], in series [3], in series [4] and in series [5] was “Non-toxic” throughout. In [6], the IC50 amounted to 20 µM. Further, the “growth inhibition (GI)” value in series [7], in series [8] and in [1] was “Active” throughout.

For the compound `CCOc1ccc(NC(=O)CSc2nc3ccc(NC(=O)c4ccccc4C)cc3s2)cc1`, in series [1], the “growth inhibition (GI)” value is “inactive”.

`COc1ccc(-c2cc3ccccc3oc2=O)cc1NC(=O)COc1ccc(Cl)cc1C`: the “growth inhibition (GI)” value in series [1] is “inactive”.

For `O=C(Nc1ccc(OCc2ccccc2)cc1)C1CCN(C(=O)c2ccc([N+](=O)[O-])cc2)CC1`, the “growth inhibition (GI)” value in [1] is “inactive”.

The compound `NNC(=O)c1ccncc1` [ISONIAZID] displayed a 50% inhibitory concentration (IC50) in series [6] of 2.6 µM. The “growth inhibition (GI)” value in [7] and in [8] was “Active” in each case.

In the case of `CCc1cc(=O)oc2cc(OCC(=O)OCc3ccccc3)c(Cl)cc12`, the “growth inhibition (GI)” value in series [7] and in series [1] was “Active” in each case. Moreover, the “growth inhibition (GI)” value in series [8] was “inactive”.

As for `NC(=O)C1=CN([C@@H]2O[C@H](COP(=O)(O)OP(=O)(O)OC[C@H]3O[C@@H](n4cnc5c(N)ncnc54)[C@H](O)[C@@H]3O)[C@@H](O)[C@H]2O)C=C[C@H]1C(=O)c1ccncc1`, the Ki in series [10] came to 0.00075 µM.

For `CC(C)Oc1cccc(-c2cc(C(=O)NCCc3ccc(S(N)(=O)=O)cc3)c3ccccc3n2)c1`, the Activity entry in series [2], in series [3], in series [4] and in [5] was “Non-toxic” throughout. Also, in [6], the IC50 was 15 µM. The “growth inhibition (GI)” value in series [7], in series [8] and in [1] was “Active” in each case.
